Drawing on the array DNA melting data of Ke et al. (doi:10.1101/2024.01.08.574731), this text covers Tm and folding enthalpy for 73 sequences.

Series [1] can be described thus: melting temperature; fluorescence melt of hairpins on a sequencing array, two-state fit, raised by 9.35 °C to match UV melts. Conditions: sodium 0.088 M. The method, boiled down:
(§1)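 Folding enthalpy and melting temperature were estimated with bootstrapped two-state fits and combined across four replicates by inverse-variance weighting, with fitted temperatures raised by 9.35 °C to match UV melts. The data were Cy3 fluorescence of library hairpins, with annealed Cy3 and quencher oligos, on a sequenced MiSeq flow cell in 50 mM Na-HEPES pH 8.0, 25 mM NaCl, imaged in 2.5 °C steps up to 60 °C and normalised to pre-quench Cy3 and control constructs.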

The nature of series [2]: folding enthalpy; higher = less favourable; fluorescence melt of hairpins on a sequencing array, two-state fit. Conditions: sodium 0.088 M. In short, it runs like this:
as §1

With GCAGTTCGAAAGAAATGC (((.(((....))).))), the Tm in series [1] was determined as 54.2 °C. In addition, the folding enthalpy in series [2] was -36.8 kcal/mol.
The corresponding values for GCAGTTGCGAAAGCATGC (((..(((....)))))) are 42 °C and -16.8 kcal/mol.
For GCAGTTGGAAACAGTTGC (((..((....))..))), in that order: 29.7 °C and -13.8 kcal/mol.
The corresponding values for GCATACACGAAAGTGTGC (((..(((....)))))) are 45.9 °C and -16.1 kcal/mol.
For the sequence GCATACCGAAAGGTGTGC (((.(((....))).))), the Tm in series [1] was found to be 63.3 °C. Moreover, in series [2], the folding enthalpy was -43.2 kcal/mol.
In the case of GCATACGAAAGTAACTGC ((((((....)))..))), the Tm in series [1] came to 31.1 °C. For the same sequence, the folding enthalpy in series [2] was -13.6 kcal/mol.
For GCATACGAAAGTAATGC ((((((....))).))), in that order: 50.1 °C and -35.4 kcal/mol.
The corresponding values for GCATACGAAAGTACTGC ((((((....))).))) are 41.4 °C and -22.4 kcal/mol.
For GCATACGAAAGTACTTGC ((((((....)))..))), in that order: 30.8 °C and -11.7 kcal/mol.
In the case of GCATACGAAAGTAGATGC ((((((....)))..))), the Tm in series [1] was 41.1 °C. The folding enthalpy in series [2] was -27.1 kcal/mol.
Consider GCATACGAAAGTAGGTGC ((((((....)))..))), for which the Tm in series [1] is 40.4 °C. Moreover, the folding enthalpy in series [2] is -27.1 kcal/mol.
The corresponding values for GCATAGCGAAAGCAATGC ((((.((....)).)))) are 60.4 °C and -23.1 kcal/mol.
For GCATAGCGAAAGCCGTGC (((..((....))..))), in that order: 39.6 °C and -17.5 kcal/mol.
The corresponding values for GCATAGCGAAAGCGAAGC ((.(.((....)).).)) are 58.1 °C and -22.6 kcal/mol.
Take GCATAGCGAAAGCGTTGC (((..((....))..))): in series [1], the Tm was 56.8 °C. Moreover, the folding enthalpy in series [2] is -27.1 kcal/mol.
The corresponding values for GCATAGCGAAAGCTAAGC ((.((((....)))).)) are 51.2 °C and -16.2 kcal/mol.
The corresponding values for GCATAGCGAAAGCTGGGC ((..(((....)))..)) are 56.5 °C and -18.1 kcal/mol.
For GCATAGCGAAAGCTTTGC (((.(((....))).))), in that order: 53.4 °C and -41.9 kcal/mol.
In the case of GCATAGGAAACTATGC ((((((....)))))), the Tm in series [1] was determined as 53.7 °C. Also, in series [2], the folding enthalpy was -35.4 kcal/mol.
Take GCATAGGGAAACTTGTGC (((.(.(....).).))): in series [1], the Tm turned out to be 29.9 °C. The folding enthalpy in series [2] was -13 kcal/mol.
The corresponding values for GCATATGCGAAAGCATGC (((..(((....)))))) are 48.2 °C and -14.8 kcal/mol.
For GCATATGGAAACATACGC ((.((((....)))).)), in that order: 35.4 °C and -26.3 kcal/mol.
The corresponding values for GCATATTCGAAAGAATGC (((..(((....)))))) are 34 °C and -18.7 kcal/mol.
For the sequence GCATCACCGAAAGGTTGC (((..(((....)))))), the Tm in series [1] is 37.4 °C. In series [2], the folding enthalpy is -19.1 kcal/mol.
Turning to GCATCCCGAAAGGGTGC (((.(((....)))))), in series [1], the Tm was found to be 61.5 °C. Also, the folding enthalpy in series [2] was -15.5 kcal/mol.
For GCATCCCGAAAGGGTTGC (((.(((....))).))), in that order: 60.1 °C and -30.1 kcal/mol.
For GCATCCGAAAGGACTTGC ((((((....)))..))), in that order: 32.9 °C and -19.4 kcal/mol.
For GCATCGACGAAAGTCTGC (((..(((....)))))), in that order: 33.6 °C and -15.8 kcal/mol.
For GCATCGCCGAAAGGCTGC (((..(((....)))))), the Tm in series [1] was 43.4 °C. Moreover, in series [2], the folding enthalpy was -14.1 kcal/mol.
For GCATCGCGAAAGCCACGC ((.(.((....)).).)), the Tm in series [1] was found to be 26.5 °C. Besides, the folding enthalpy in series [2] was -10.2 kcal/mol.
For GCATCGCGAAAGCGACGC ((.((((....)))).)), in that order: 63.9 °C and -21.4 kcal/mol.
For GCATCGCGAAAGCGCAGC ((..(((....)))..)), in that order: 39.9 °C and -12.6 kcal/mol.
For GCATCGCGAAAGCGTGC (((.(((....)))))), in that order: 63.8 °C and -19.7 kcal/mol.
As for GCATCGCGAAAGCGTTGC (((.(((....))).))), the Tm in series [1] was 58.5 °C. In series [2], the folding enthalpy was -44.2 kcal/mol.
The corresponding values for GCATCGCGAAAGCTAGGC ((.(.((....)).).)) are 42.8 °C and -14 kcal/mol.
For GCATCGCGAAAGCTATGC ((((.((....)).)))), in that order: 59 °C and -24.1 kcal/mol.
Regarding GCATCGGGAAACCGGTGC (((.(((....))).))), the Tm in series [1] is 59.1 °C. In addition, the folding enthalpy in series [2] is -44.5 kcal/mol.
Turning to GCATCGTCGAAAGACTGC (((..(((....)))))), in series [1], the Tm turned out to be 36.8 °C. The folding enthalpy in series [2] is -15.8 kcal/mol.
GCATCTCCGAAAGGATGC (((..(((....)))))): in series [1], the Tm turned out to be 46.1 °C. The folding enthalpy in series [2] is -28.6 kcal/mol.
For GCATCTCGAAAGAGGTGC (((.(((....))).))), in that order: 59.8 °C and -37.4 kcal/mol.
The corresponding values for GCATGACCGAAAGGTTGC (((..(((....)))))) are 41.5 °C and -18.6 kcal/mol.
The corresponding values for GCATGACGAAAGTCGTGC (((.(((....))).))) are 63.6 °C and -42 kcal/mol.
For the sequence GCATGACGAAAGTCTGC (((.(((....)))))), the Tm in series [1] was 53.9 °C. In addition, the folding enthalpy in series [2] was -29 kcal/mol.
For GCATGAGGAAACTCACGC ((.((((....)))).)), in that order: 41.3 °C and -28 kcal/mol.
Consider GCATGCCGAAAGGCTGC (((.(((....)))))), for which the Tm in series [1] was 65.7 °C. Besides, the folding enthalpy in series [2] is -21.6 kcal/mol.
Turning to GCATGCGAAAGCAAATGC ((((((....)))..))), the Tm in series [1] was 52.6 °C. The folding enthalpy in series [2] is -24.9 kcal/mol.
For GCATGCGAAAGCATATGC ((((((....)))..))), in that order: 50.1 °C and -20.1 kcal/mol.
For GCATGCGAAAGCATTTGC ((((((....)))..))), in series [1], the Tm was determined as 42.3 °C. The folding enthalpy in series [2] was -14.4 kcal/mol.
GCATGCGGAAACGTGTGC (((..((....))..))): in series [1], the Tm came to 50.4 °C. For the same sequence, the folding enthalpy in series [2] was -37.8 kcal/mol.
Turning to GCATGGCGAAAGCCTTGC (((.(((....))).))), in series [1], the Tm was 60.8 °C. Further, in series [2], the folding enthalpy was -35.4 kcal/mol.
The corresponding values for GCATGGCGAAAGCGATGC ((((.((....)).)))) are 64.2 °C and -22 kcal/mol.
For GCATGGGGAAACCCATAC (.(((((....))))).), in that order: 36.5 °C and -15.6 kcal/mol.
As for GCATGGGGAAACCTATGC ((((.((....)).)))), the Tm in series [1] is 50.8 °C. In addition, in series [2], the folding enthalpy was -39.4 kcal/mol.
For GCATGTGCGAAAGCATGC (((..(((....)))))), in that order: 52.2 °C and -18.3 kcal/mol.
For the sequence GCATGTTCGAAAGAATGC (((..(((....)))))), the Tm in series [1] was 30.8 °C. For the same sequence, the folding enthalpy in series [2] was -24 kcal/mol.
For GCATTAGCGAAAGCTTGC (((..(((....)))))), in that order: 40 °C and -18.1 kcal/mol.
With GCATTAGGAAACTAATGC (((((((....))))))), in series [1], the Tm was 55.6 °C. Also, in series [2], the folding enthalpy was -44.6 kcal/mol.
The corresponding values for GCATTCCGAAAGGATGC (((.(((....)))))) are 53.7 °C and -30.7 kcal/mol.
The corresponding values for GCATTCGAAAGAACTGC ((((((....))).))) are 34.9 °C and -28.2 kcal/mol.
Take GCATTCGAAAGAATCTGC ((((((....)))..))): the Tm in series [1] turned out to be 34.5 °C. Moreover, the folding enthalpy in series [2] is -21.5 kcal/mol.
Turning to GCATTCGAAAGAATTGC ((((((....))).))), in series [1], the Tm came out at 41.1 °C. For the same sequence, in series [2], the folding enthalpy was -19.5 kcal/mol.
Regarding GCATTGAAAAATGC (((((....))))), the Tm in series [1] worked out at 49.2 °C. The folding enthalpy in series [2] is -31.2 kcal/mol.
For GCATTGACGAAAGTCTGC (((..(((....)))))), in that order: 38.9 °C and -16.5 kcal/mol.
For GCATTGCGAAAGCAAAGC ((.((((....)))).)), in that order: 58 °C and -18.6 kcal/mol.
The corresponding values for GCATTGCGAAAGCAACGC ((.((((....)))).)) are 60.4 °C and -26.7 kcal/mol.
Take GCATTGCGAAAGCAGGGC ((..(((....)))..)): the Tm in series [1] came out at 51 °C. Also, in series [2], the folding enthalpy was -20.7 kcal/mol.
For GCATTGCGAAAGCATAGC ((..(((....)))..)), in that order: 48.8 °C and -19 kcal/mol.
The corresponding values for GCATTGCGAAAGCATGC (((.(((....)))))) are 55.7 °C and -34.3 kcal/mol.
For GCATTGCGAAAGCCATGC ((((.((....)).)))), in that order: 58.4 °C and -29.1 kcal/mol.
With GCATTGCGAAAGCGTTGC (((..((....))..))), in series [1], the Tm stood at 47.5 °C. In addition, in series [2], the folding enthalpy is -21.9 kcal/mol.
The corresponding values for GCATTGCGAAAGCTAGGC ((.(.((....)).).)) are 48.7 °C and -17.9 kcal/mol.
For GCATTGGAAACAATGC ((((((....)))))), in that order: 57.7 °C and -39.4 kcal/mol.
As for GCATTGGGAAACTAATGC (((((.(....).))))), the Tm in series [1] is 46.7 °C. In addition, the folding enthalpy in series [2] is -32.6 kcal/mol.
